# An excerpt weighted towards active compounds, which were near 2.9% of everything screened.
# Env fusion inh = inhibitors of HIV Env-mediated cell fusion; HeLa-JRFL Env/CEM21 cell fusion, luciferase; actives 1.1% (n = 360,000); inhibition, % at 12.3 µM; AID 651610;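 active = mean replicate inhibition score of at least 50 and every replicate individually at or above 50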;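 also: 0% = plate neutral controls and 100% = maraviroc near 300 nM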
# PAX8 inh HTS = PAX8 transcriptional activity inhibition | inhibition, % at 12.6 µM | RMG-I TPO-luciferase reporter, SteadyGlo, 24 h | actives 1.2% (n = 360,000);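 active = mean replicate inhibition at least 60% with every replicate also reaching 60%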;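 also: luciferase light reporting Pax8 driven TPO promoter activity; plate controls were median of neutral control wells for no effect and mitoxantrone controls for full effect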
# GSIS activator = primary screen for activators of insulin secretion dependent on glucose, INS-1E cells, GLuc reporter luminescence; INS-1E GLuc reporter insulin secretion, 2-3 h; activation, % at 16.6 µM; actives 0.61% (n = 370,000);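 active = lowest replicate activation of at least 40%, so every replicate reaches that level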;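 also: 0% = median of neutral control wells and 100% = median of IBMX positive control wells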
# CDK5 p35 inh = CDK5/p35 (human) kinase inhibition; actives 0.01% (n = 330,000); AID 488839; Q00535+Q15078; inhibition, % at 10 µM; Recombinant CDK5/p35, ADP-Glo luminescence, 60 min;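 active = highest replicate inhibition of at least 50% and at least 75% of replicates reaching 50%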;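 also: plate controls were DMSO neutral control for no effect and GW8510 at 10 µM for full effect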
# Target sequence (Q00535 whole entry, looked up): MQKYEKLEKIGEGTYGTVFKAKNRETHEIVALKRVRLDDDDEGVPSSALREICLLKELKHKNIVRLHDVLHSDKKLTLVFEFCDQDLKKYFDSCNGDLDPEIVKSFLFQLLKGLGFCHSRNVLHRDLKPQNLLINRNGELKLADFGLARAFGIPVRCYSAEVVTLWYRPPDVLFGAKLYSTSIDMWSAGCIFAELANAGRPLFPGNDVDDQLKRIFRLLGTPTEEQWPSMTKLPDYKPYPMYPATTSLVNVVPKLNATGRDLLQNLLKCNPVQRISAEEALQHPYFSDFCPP
# Target sequence (Q15078 whole entry, looked up): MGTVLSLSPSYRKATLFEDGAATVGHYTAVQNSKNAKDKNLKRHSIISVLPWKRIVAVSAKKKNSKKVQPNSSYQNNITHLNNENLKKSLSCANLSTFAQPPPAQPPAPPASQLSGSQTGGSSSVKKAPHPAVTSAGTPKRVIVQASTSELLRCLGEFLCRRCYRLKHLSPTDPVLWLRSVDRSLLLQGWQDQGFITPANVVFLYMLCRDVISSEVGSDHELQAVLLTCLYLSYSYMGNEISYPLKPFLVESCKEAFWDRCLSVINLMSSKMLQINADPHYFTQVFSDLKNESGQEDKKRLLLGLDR
# dFosB activator = enhances mouse delta FosB homodimer DNA binding | AID 493131 | activation, % at 25 µM | purified delta FosB, TAMRA-CDK5 oligo fluorescence polarization; percent of positive-control signal above neutral wells | actives 0.99% (n = 340,000);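 active = mean activation above about 17%, with every replicate also reaching it, limit read from the data, passing the limit was not always enough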
# Cneo AK release = causes C. neoformans cell lysis. AID 651654. adenylate kinase release luminescence, 4 h; normalised: neutral wells 0, clomiphene wells 100. actives 0.2% (n = 360,000). lysis activity, % at 15 µM;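 active = mean lysis activity across replicates of at least 80%, whatever share of replicates individually reach that level; inactive = mean lysis activity below 80%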
#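 Material: C. neoformans cells | Amount: Yeast cell density of 5 × 10^6 cells/mL | Medium: Fresh YPD growth medium | Dosing: Single dose | Times: Static 4 h at 37 °C with compound, 1 h detection | Detection: AK luminescence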
# Numbers without * were called inactive; / = no result shown; ! = not confirmed by another sample; [ ] = dose if it differs, or a comment.
SMILES,Env fusion inh,PAX8 inh HTS,GSIS activator,CDK5 p35 inh,dFosB activator,Cneo AK release
Fc1cccc(CN2C[C@@H]3N[C@H](C2)C3c2ccc(/C=C/c3ccccc3)cc2)c1 (some centres not stated),/,-90,471*!,/,/,/
CN1c2ccccc2C(C)(C)C12C=Nc1c(cc(N3CCOCC3)c3ccccc13)O2 (configuration not stated),38,72*,/,0,-8,-15
CC(C)COc1ccc(CNC(=S)NCc2ccccc2)cc1,18,/,/,3,1,182*
COc1cccc(-c2ccc3c(c2)[C@H]2[C@H](CCN2C(=O)CC2CC2)[C@H](CO)N3C)c1,/,-12,-2,/,/,-13
O=C(Nc1ccc(Oc2ccccc2)cc1)c1csc([C@H]2C[C@H](O)[C@@H](CO)O2)n1,68*,24,/,/,/,0
C[C@H]1CN([C@@H](C)CO)C(=O)c2c(c3ccccc3n2C)-c2ccccc2CO[C@@H]1CN(C)Cc1cccc(C(F)(F)F)c1,/,82*,5,/,/,/
CN1[C@@H]2c3ccc(-c4ccccc4F)c(=O)n3C[C@@H]2[C@@H](CO)[C@@H]1C(=O)NCC(F)(F)F,5[16.7 µM],/,11,/,/,-2
COc1ccc(CN2[C@@H](CO)[C@@H]3c4ccccc4N(C(=O)NC(C)C)C[C@@H]32)cc1,/,-13,6,/,/,-4
CS(=O)(=O)c1sc(C#N)c2c1C(=O)CC(c1ccccc1)C2 (configuration not stated),-10,131*,64,-3,-12,-5
CCCN(Cc1nnc(-c2ccccc2Cl)o1)C(=O)c1cc2ccccc2o1,-261,38,63*,1,-3,5
Cc1onc(-c2ccccc2)c1C(=O)Nc1ccc(Br)cc1Cl,86*,-14,12,-2,-10,-1
CCC(=O)N1CCN(c2ccccc2NC(=O)c2ccc([N+](=O)[O-])o2)CC1,3,33,-3,0,-7,1
O=C(C[C@H]1C=C[C@H](NC(=O)C2CCC2)[C@@H](CO)O1)NC1CCC1,20[16.7 µM],-12,30,/,/,91*
C[C@H]1CCCCO[C@H](CN(C)C(=O)Nc2ccc(C(F)(F)F)cc2)[C@@H](C)CN([C@@H](C)CO)C(=O)c2cc(NC(=O)c3ccccc3)ccc2O1,75*[16.7 µM],33,-10,/,/,0
CC(C)C#Cc1ccc2c(c1)O[C@H](CN(C)C(=O)CN(C)C)[C@@H](C)CN([C@H](C)CO)S2(=O)=O,-24[16.7 µM],-16,17,/,/,3
COc1ccc(-c2cnc3c(NC=O)cc(-c4ccccc4)cn23)cc1OC,42,33,22,/,/,0
O=C(C[C@H]1CC[C@@H](NS(=O)(=O)c2ccc(F)cc2)[C@@H](CO)O1)NCc1ccncn1,-18[16.7 µM],-7,24,/,/,-5
COC(=O)c1ccc(C(=O)Nc2ccc3nc(-c4ccncc4)[nH]c3c2)cc1,16,41,-7,0,44*,0
CCC(=O)N1CC2(CN[C@@H](CO)c3c2c2ccc(OC)cc2n3C)C1,/,/,8,/,/,/
C[C@H](CO)N1C[C@H](C)[C@H](CN(C)S(=O)(=O)c2ccc(F)cc2)Oc2ccc(NC(=O)Cc3ccccc3)cc2C1=O,/,-2,1,/,/,1
O=C(Nc1ccccc1)N1CCCCN2[C@@H](CO)[C@@H](c3ccc(C#Cc4ccccc4)cc3)[C@@H]2C1,/,107*,-8,/,/,0
Cc1ccc(S(=O)(=O)N(C)C[C@H]2OCc3ccccc3-c3ccccc3C(=O)N([C@H](C)CO)C[C@@H]2C)cc1,/,/,-25,/,/,/
O=C(NC1CCCC1)N1CC(=O)N2[C@H](CO)[C@@H](c3ccc(/C=C/c4ccccc4)cc3)[C@H]2C1,/,/,-1,/,/,/
COc1ccc(C2NCCc3c2[nH]c2ccccc32)cc1CN1CCc2cc(OC)c(OC)cc2C1C (configuration not stated),/,/,/,1,63*,/
O=C(/C=C/c1ccco1)Nc1ccc(N2CCCC2)cc1,-85,-166,-11,1,41*,/
SMILES,Env fusion inh,PAX8 inh HTS,GSIS activator,CDK5 p35 inh,dFosB activator,Cneo AK release
CCC12CN(S(=O)(=O)c3ccc(C)cc3)CC(CC)(CN(S(=O)(=O)c3ccc(C)cc3)C1)C2=O,109*,/,/,-1,-5,-1
C[C@@H]1CCCCO[C@@H](CN(C)C(=O)Nc2ccc(C(F)(F)F)cc2)[C@H](C)CN([C@@H](C)CO)C(=O)c2cc(NC(=O)c3ccccc3)ccc2O1,-10[16.7 µM],11,8,/,/,0
O=C(C[C@@H]1CC[C@H]2[C@@H](COC[C@@H](O)CN2C(=O)c2ccccc2)O1)Nc1nccs1,5[16.7 µM],4,3,/,/,1
COc1cccc(-c2ccc(-c3noc(-c4ccccc4F)n3)c(OC)n2)c1,-11,-12,/,2,-9,2
COc1ccc(C2(C(=O)Nc3nncs3)CCCC2)cc1,1,/,-6,-1,-10,3
C[C@H]1CCCCO[C@@H](CN(C)S(=O)(=O)c2ccccc2)[C@@H](C)CN([C@@H](C)CO)C(=O)c2cc(NC(=O)NC3CCCCC3)ccc2O1,20[16.7 µM],69*,-19,/,/,-1
NC(CCc1ccccc1)c1csc(NC(=O)Nc2cccc(C(F)(F)F)c2)n1 (configuration not stated),55*,-1,-13,/,/,0
COc1ccccc1C(=O)N1C[C@@H]2[C@H](c3ccccc31)[C@@H](CO)N2C(=O)Cc1ccccc1,/,-8,-6,/,/,1
CO/N=C/C(C#N)=C/c1ccc(OC)c(OC)c1,-14,-17,60*,-10,-14,/
COc1ccc(-c2cnc3c(c2)C(=O)N([C@@H](C)CO)C[C@H](C)[C@@H](CN(C)S(C)(=O)=O)O3)cc1,-16[16.7 µM],/,-4,/,/,81*
COc1ccc(C(=O)N/C(=C\c2cccc3ccccc23)C(=O)N2CCN(C)CC2)cc1OC,3,6,-4,0,-5,1
COc1cccc(-c2cn(CC[C@H]3CC[C@H](NS(=O)(=O)Cc4ccccc4)[C@@H](CO)O3)nn2)c1,-3[16.7 µM],-4,8,/,/,1
CN(C)C(=O)C[C@@H]1CC[C@@H](NC(=O)NC2CCCCC2)[C@@H](CO)O1,-15[16.7 µM],12,13,/,/,0
O=C(CSc1ncccc1-c1nc2ccccc2[nH]1)N1CCc2ccccc21,/,90*,-3,0,6,-2
CO[C@H]1CN(C)C(=O)c2cc(NC(=O)NC3CCCCC3)ccc2OC[C@@H](C)NC[C@@H]1C,/,4,8,/,/,-1

# Compound activity as filed in PubChem BioAssay.
